Measurements gathered from unrelated publications.
Each line is one published result; the experiments were not run side by side.
Target: Carbonic anhydrase 12 (CA12, Homo sapiens, UniProt O43570)
Effect on: enzyme activity
Action: inhibitor

Structure (SMILES)	method	endpoint	value
CC1CCCCC1OC(=O)c1ccc(=O)oc1 (stereo not shown)	stopped-flow	Ki	82800 nM
NS(=O)(=O)c1ccc(-c2ccc(Nc3ccc(F)c(Cl)c3)cc2)cc1	absorbance	IC50	2780 nM
N#CSCCCCOc1ccc2c(-c3ccccc3)cc(=O)oc2c1	stopped-flow	Ki	234 nM
COc1ccc(-n2cc(COC(=O)c3ccc(=O)oc3)nn2)cc1	stopped-flow	Ki	54800 nM
CS(=O)(=O)Nc1ccc(Nc2nc(-c3cc4ccccc4oc3=O)cs2)cc1Oc1ccccc1	absorbance	IC50	790 nM
Cc1cc(=O)oc2cc(OCCCCSC#N)ccc12	stopped-flow	Ki	54.2 nM
COc1ccc2oc(=O)c(-c3csc(Nc4ccc(C(=O)O)cc4)n3)cc2c1	absorbance	IC50	1880 nM
NS(=O)(=O)c1ccc(-c2ccc(Nc3ccncc3)cc2)cc1	absorbance	IC50	880 nM
CS(=O)(=O)Nc1ccc(Nc2nc(-c3cc4cc(Br)ccc4oc3=O)cs2)cc1Oc1ccccc1	absorbance	IC50	610 nM
Cc1ccc(OC(=O)c2ccc(=O)oc2)cc1	stopped-flow	Ki	1830 nM
